For orientation: EC50 means the concentration needed to bring the measured effect to its halfway point. By pEC50 is commonly meant the EC50 on a negative log10 scale, so that one unit is a factor of ten.

The text below walks through data of PubChem BioAssay AID488748 (Sanford-Burnham Center for Chemical Genomics, 2010).

SMILES strings stand for the structures. pEC50: −log10 of the molar value. Activity calls are given as the source filed them.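 Rule for the calls: active = compounds whose mean dose-response EC50 for APJ receptor activation is under 20 micromolar; inactive = the rest.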 Bounds are passed on as bounds.

The target in this test is Apelin receptor (Homo sapiens) (UniProt P35414). Description: APJ agonists inducing beta-arrestin recruitment, dose response, cell-based, luminescence, uHTS hits (AID 488748). To be noted: CHO-K1 APJ PathHunter beta-arrestin. In a few lines: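 Assay system – CHO-K1 cells stably expressing ProLink-tagged APJ and enzyme-acceptor-fused beta-arrestin · Doses – compound dose series over a concentration range · Schedule – 90 min compound treatment at 25 °C · Detection – beta-gal complementation luminescence · Controls – Apelin-13 agonist as positive control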
Apelin receptor (Homo sapiens), sequence (P35414 whole entry, looked up, the tested form may be a part): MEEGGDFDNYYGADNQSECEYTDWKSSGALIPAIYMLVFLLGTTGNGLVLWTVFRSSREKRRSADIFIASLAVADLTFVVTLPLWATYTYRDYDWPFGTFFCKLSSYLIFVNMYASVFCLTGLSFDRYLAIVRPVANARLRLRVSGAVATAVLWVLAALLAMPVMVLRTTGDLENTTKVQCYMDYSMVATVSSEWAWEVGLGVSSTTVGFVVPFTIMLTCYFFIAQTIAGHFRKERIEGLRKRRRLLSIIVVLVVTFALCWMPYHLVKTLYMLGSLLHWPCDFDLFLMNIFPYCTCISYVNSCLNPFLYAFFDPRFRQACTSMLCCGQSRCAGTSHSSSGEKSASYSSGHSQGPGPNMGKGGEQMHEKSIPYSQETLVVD
Turning to `CCCCCCc1cc2cc(-c3nnc(-c4cc(OC)c(OC)c(OC)c4)o3)c(=O)oc2cc1O`, the EC50 is > 100 µM (inactive).
As to `CCOC(=O)C1=C(Cn2cnc3ccccc32)NC(=O)NC1c1cc(C)ccc1C` (stereo not given), the EC50 is > 100 µM (inactive).
For the compound `COc1ccc(/C=N/Nc2cc(C)nc3ccc(OC)cc23)c(OC)c1`, the EC50 is > 100 µM (inactive).
Still for that read-out and setting: for `COC(=O)C1=C(Cn2cnc3ccccc32)NC(=O)NC1c1cc(C)ccc1C` (stereo not given) the value was > 100 µM (inactive).
`CC1=CC(=O)C(C(C)C)=C/C1=N/OS(=O)(=O)c1ccccc1`: the pEC50 was 5.12.
